Consider 36 compounds from ChEMBL document CHEMBL4000144, “Novel amide and sulphonamide derivatives of 6-(piperazin-1-yl)phenanthridine as potent Mycobacterium tuberculosis H37Rv inhibitors” (Eur J Med Chem, 2015).

The term IC50 denotes the point on the concentration scale where inhibition reaches its midpoint. The term inhibition denotes how much of the control response was suppressed. A word on the MIC99: it is the lowest concentration that inhibits either 99% of growth or 99% of the strains tested, depending on the study. The low end stands for higher susceptibility, the high end for lower susceptibility.

One data set concerns RAW264.7. The data set is described as follows: Cytotoxicity against mouse RAW264.7 cells assessed as inhibition of cell viability after 72 hrs by Cell Titer 96 non-radioactive cell proliferation assay. To be noted: RAW264.7, 72 h. It is filed as cell-based. In a few lines:
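MTT-type Cell Titer 96 non-radioactive proliferation assay on mouse macrophage RAW264.7 cells. Viability was read after 72 h of exposure. IC50 values are given as approximate.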

Data set [1] is described as follows: Cytotoxicity against mouse RAW264.7 cells assessed as inhibition of cell viability at 50 ug/ml after 72 hrs by Cell Titer 96 non-radioactive cell proliferation assay. It is filed as cell-based. The essentials: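 Mouse macrophage RAW264.7 cells exposed to compound at 50 µg/mL for 72 h. Viability was then measured by the MTT-type Cell Titer 96 non-radioactive proliferation assay.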

The subject of data set [2] is Mycobacterium tuberculosis. The data set is described as follows: Antimycobacterial activity against Mycobacterium tuberculosis H37Rv ATCC 27294 after 5 days by microplate alamar blue assay. It is filed as functional. To be noted: H37Rv ATCC 27294, 120 h. In a few lines:
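MTB H37Rv (ATCC 27294) in 7H9GC broth, 2-fold serial dilutions from 50 to 0.78 µg/mL. Controls were medium only, inoculum only, and inoculum with 3-5% DMSO. Incubated at 37°C for 5 days. Then 1:1 10× Alamar Blue/10% Tween 80 was added and plates read after a further 24 h at 37°C. Blue scored as no growth, pink as growth.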

Data set [3] is described as follows: Selectivity index, ratio of IC50 for mouse RAW264.7 cells to MIC for Mycobacterium tuberculosis H37Rv ATCC 27294. It is filed as toxicity. To be noted: read-out: Selectivity Index.

The structures appear in SMILES notation. Values after ≈ are worked out from the molar mass of the structure shown.

As to `O=S(=O)(c1ccc(Cl)cc1)N1CCN(c2nc3ccccc3c3ccccc23)CC1`, in the data set on RAW264.7, the 50% inhibitory concentration (IC50) was 120 µg/mL (≈ 273 µM). Moreover, the inhibition at 72 h, 50 ug/ml in data set [1] was found to be 20.9%. Further, in data set [2], the MIC99 was 3.13 µg/mL (≈ 7.15 µM). The selectivity ratio in data set [3] is 38.3.
The compound `O=C(c1cc([N+](=O)[O-])cc([N+](=O)[O-])c1)N1CCN(c2nc3ccccc3c3ccccc23)CC1` returned an MIC99 in data set [2] of 25 µg/mL (≈ 54.7 µM).
As to `O=C(c1ccc(Cl)cc1)N1CCN(c2nc3ccccc3c3ccccc23)CC1`, the IC50 in the data set on RAW264.7 was determined as 94.3 µg/mL (≈ 235 µM). The inhibition at 72 h, 50 ug/ml in data set [1] amounted to 26.5%. For the same compound, the MIC99 in data set [2] came out at 12.5 µg/mL (≈ 31.1 µM). Further, the selectivity ratio in data set [3] was found to be 7.54.
Regarding `O=S(=O)(c1ccccc1)N1CCN(c2nc3ccccc3c3ccccc23)CC1`, the IC50 with RAW264.7 was determined as 81.4 µg/mL (≈ 202 µM). The inhibition at 72 h, 50 ug/ml in data set [1] turned out to be 30.7%. This compound displayed an MIC99 in data set [2] of 6.25 µg/mL (≈ 15.5 µM). Besides, in data set [3], the selectivity ratio amounted to 13.
`O=C(Cc1c[nH]c2ccccc12)N1CCN(c2nc3ccccc3c3ccccc23)CC1` returned an MIC99 in data set [2] of 25 µg/mL (≈ 59.5 µM).
With `Cc1cc(S(=O)(=O)N2CCN(c3nc4ccccc4c4ccccc34)CC2)c(C)cc1Cl`, the IC50 with RAW264.7 came to 72.2 µg/mL (≈ 155 µM). Besides, the inhibition at 72 h, 50 ug/ml in data set [1] stood at 34.6%. The MIC99 in data set [2] worked out at 6.25 µg/mL (≈ 13.4 µM). Moreover, in data set [3], the selectivity ratio was 11.5.
On the same counts, the results for `CC(C)(C)c1ccc(S(=O)(=O)N2CCN(c3nc4ccccc4c4ccccc34)CC2)cc1` are 86.4 µg/mL (≈ 188 µM), 28.9%, 1.56 µg/mL (≈ 3.39 µM) and 55.4.
On to `O=C(/C=C/c1ccccc1)N1CCN(c2nc3ccccc3c3ccccc23)CC1`, for which, in the data set with RAW264.7, the IC50 is 113 µg/mL (≈ 287 µM). In data set [1], the inhibition at 72 h, 50 ug/ml was determined as 22.1%. Further, the MIC99 in data set [2] amounted to 12.5 µg/mL (≈ 31.8 µM). The selectivity ratio in data set [3] was 9.04.
Take `O=S(=O)(c1ccc(Br)s1)N1CCN(c2nc3ccccc3c3ccccc23)CC1`: in the data set on RAW264.7, the IC50 was determined as 59.3 µg/mL (≈ 121 µM). In addition, the inhibition at 72 h, 50 ug/ml in data set [1] amounted to 42.2%. Moreover, the MIC99 in data set [2] was 3.13 µg/mL (≈ 6.41 µM).
On to `CO[C@H]1/C=C/O[C@@]2(C)Oc3c(C)c(O)c4c(O)c(c(/C=N/N5CCN(C)CC5)c(O)c4c3C2=O)NC(=O)/C(C)=C\C=C\[C@H](C)[C@H](O)[C@@H](C)[C@@H](O)[C@@H](C)[C@H](OC(C)=O)[C@@H]1C` [RIFAMPIN], for which the MIC99 in data set [2] came to 0.2 µg/mL (≈ 0.243 µM).
Regarding `O=C(c1ccncc1)N1CCN(c2nc3ccccc3c3ccccc23)CC1`, the IC50 in the data set with RAW264.7 is 89.6 µg/mL (≈ 243 µM). Moreover, the inhibition at 72 h, 50 ug/ml in data set [1] is 27.9%. The MIC99 in data set [2] was found to be 1.56 µg/mL (≈ 4.23 µM). The selectivity ratio in data set [3] is 57.4.
Turning to `O=C(CCc1c[nH]c2ccccc12)N1CCN(c2nc3ccccc3c3ccccc23)CC1`, the IC50 with RAW264.7 was 72.2 µg/mL (≈ 166 µM). Also, in data set [1], the inhibition at 72 h, 50 ug/ml amounted to 34.6%. Further, the MIC99 in data set [2] came out at 6.25 µg/mL (≈ 14.4 µM). In data set [3], the selectivity ratio turned out to be 11.5.
In turn, `O=S(=O)(c1ccc(C(F)(F)F)cc1)N1CCN(c2nc3ccccc3c3ccccc23)CC1` had an MIC99 in data set [2] of 25 µg/mL (≈ 53 µM).
In the case of `Nc1ccc(C(=O)N2CCN(c3nc4ccccc4c4ccccc34)CC2)cc1`, the MIC99 in data set [2] was found to be 50 µg/mL (≈ 131 µM).
In the case of `O=C(c1cccs1)N1CCN(c2nc3ccccc3c3ccccc23)CC1`, the MIC99 in data set [2] stood at 50 µg/mL (≈ 134 µM).
For `O=C(c1cccc([N+](=O)[O-])c1)N1CCN(c2nc3ccccc3c3ccccc23)CC1`, in the data set with RAW264.7, the IC50 was 72.2 µg/mL (≈ 175 µM). Also, the inhibition at 72 h, 50 ug/ml in data set [1] was determined as 34.6%. The same compound registered an MIC99 in data set [2] of 3.13 µg/mL (≈ 7.59 µM). Besides, the selectivity ratio in data set [3] worked out at 23.1.
On the same counts, the results for `O=C(c1cccnc1)N1CCN(c2nc3ccccc3c3ccccc23)CC1` are 130 µg/mL (≈ 354 µM), 19.2%, 6.25 µg/mL (≈ 17 µM) and 20.9.
For the compound `O=C(c1ccco1)N1CCN(c2nc3ccccc3c3ccccc23)CC1`, the MIC99 in data set [2] was 25 µg/mL (≈ 69.9 µM).
Same read-out and setting: the value for `CS(=O)(=O)N1CCN(c2nc3ccccc3c3ccccc23)CC1` was 25 µg/mL (≈ 73.2 µM).
Take `O=C(O)c1cccc(C(=O)N2CCN(c3nc4ccccc4c4ccccc34)CC2)n1`: the IC50 in the data set on RAW264.7 came out at 94.3 µg/mL (≈ 229 µM). Moreover, the inhibition at 72 h, 50 ug/ml in data set [1] turned out to be 26.5%. This compound also registered an MIC99 in data set [2] of 3.13 µg/mL (≈ 7.59 µM). In addition, the selectivity ratio in data set [3] came out at 30.2.
Turning to `O=C(c1ccc([N+](=O)[O-])cc1)N1CCN(c2nc3ccccc3c3ccccc23)CC1`, the MIC99 in data set [2] was 50 µg/mL (≈ 121 µM).
`Cc1ccc(S(=O)(=O)N2CCN(c3nc4ccccc4c4ccccc34)CC2)cc1` returned an MIC99 in data set [2] above 50 µg/mL.
As for `O=C(c1ccccc1)N1CCN(c2nc3ccccc3c3ccccc23)CC1`, in the data set with RAW264.7, the IC50 was found to be 113 µg/mL (≈ 307 µM). Besides, the inhibition at 72 h, 50 ug/ml in data set [1] amounted to 22.2%. Also, the MIC99 in data set [2] came to 3.13 µg/mL (≈ 8.52 µM). The selectivity ratio in data set [3] came to 36.1.
In data set [2], `CC(=O)c1ccc(S(=O)(=O)N2CCN(c3nc4ccccc4c4ccccc34)CC2)cc1` gave an MIC99 of 25 µg/mL (≈ 56.1 µM).
With `O=S(=O)(c1ccc(F)cc1)N1CCN(c2nc3ccccc3c3ccccc23)CC1`, the IC50 in the data set with RAW264.7 turned out to be 76.3 µg/mL (≈ 181 µM). Also, the inhibition at 72 h, 50 ug/ml in data set [1] was found to be 32.8%. Also, the MIC99 in data set [2] was found to be 6.25 µg/mL (≈ 14.8 µM). Moreover, the selectivity ratio in data set [3] was 12.2.
Regarding `O=C(CCCc1c[nH]c2ccccc12)N1CCN(c2nc3ccccc3c3ccccc23)CC1`, the IC50 in the data set with RAW264.7 amounted to 73.3 µg/mL (≈ 163 µM). The inhibition at 72 h, 50 ug/ml in data set [1] is 34.1%. The MIC99 in data set [2] was 1.56 µg/mL (≈ 3.48 µM). Moreover, the selectivity ratio in data set [3] came out at 47.
The compound `Nc1ccccc1C(=O)N1CCN(c2nc3ccccc3c3ccccc23)CC1` had an MIC99 in data set [2] above 50 µg/mL.
With `Cc1cc(C)c(S(=O)(=O)N2CCN(c3nc4ccccc4c4ccccc34)CC2)c(C)c1`, the IC50 in the data set with RAW264.7 amounted to 94.3 µg/mL (≈ 212 µM). Further, the inhibition at 72 h, 50 ug/ml in data set [1] is 26.5%. The same compound yielded an MIC99 in data set [2] of 12.5 µg/mL (≈ 28.1 µM). In addition, in data set [3], the selectivity ratio came out at 7.54.
On the same counts, the results for `COc1ccc(S(=O)(=O)N2CCN(c3nc4ccccc4c4ccccc34)CC2)cc1` are 94.3 µg/mL (≈ 217 µM), 26.5%, 6.25 µg/mL (≈ 14.4 µM) and 15.1.
With `O=[N+]([O-])c1ccc(S(=O)(=O)N2CCN(c3nc4ccccc4c4ccccc34)CC2)cc1`, the MIC99 in data set [2] worked out at 50 µg/mL (≈ 111 µM).
In data set [2], `NC(=O)c1cnccn1` [PYRAZINAMIDE] displayed an MIC99 of 6.25 µg/mL (≈ 50.8 µM).
`N#CCC(=O)N1CCN(c2nc3ccccc3c3ccccc23)CC1` came in with an MIC99 in data set [2] of 25 µg/mL (≈ 75.7 µM). Against the preceding compound, the MIC99 is about 4-fold higher.
In data set [2], `O=C(Cc1cccc2ccccc12)N1CCN(c2nc3ccccc3c3ccccc23)CC1` displayed an MIC99 above 50 µg/mL.
For the compound `O=S(=O)(c1ccc(Br)cc1)N1CCN(c2nc3ccccc3c3ccccc23)CC1`, the IC50 in the data set with RAW264.7 came to 88.8 µg/mL (≈ 184 µM). Also, the inhibition at 72 h, 50 ug/ml in data set [1] worked out at 28.2%. Besides, the MIC99 in data set [2] was found to be 3.13 µg/mL (≈ 6.49 µM). In addition, the selectivity ratio in data set [3] was 28.4.
Turning to `NNC(=O)c1ccncc1` [ISONIAZID], the MIC99 in data set [2] is 0.1 µg/mL (≈ 0.729 µM).
`O=C(c1ccccn1)N1CCN(c2nc3ccccc3c3ccccc23)CC1`: the IC50 in the data set with RAW264.7 came out at 59.3 µg/mL (≈ 161 µM). Further, in data set [1], the inhibition at 72 h, 50 ug/ml worked out at 42.2%. The MIC99 in data set [2] stood at 3.13 µg/mL (≈ 8.5 µM). The selectivity ratio in data set [3] is 19.
